Results as given in ChEMBL document CHEMBL1811814, “Synthesis and evaluation of indole, pyrazole, chromone and pyrimidine based conjugates for tumor growth inhibitory activities--development of highly efficacious cytotoxic agents” (Eur J Med Chem, 2010).

Columns and labels:
Assay type in all cases: functional
Set-up in all cases: scale not given: the % may be the effect or the level left
OVCAR-8 = experiment: Growth inhibition of human OVCAR8 cells assessed tumor cell growth at 10^-5 M
Method in brief: (§1)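 NCI 60-human-tumor-cell-line panel screen. Each compound was tested at a single concentration of 10^-5 M, and percent growth of tumor cells was recorded for each cell line. Growth inhibition was expressed from these percent-growth values.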

NCI/ADR-RES = experiment: Growth inhibition of human NCI/ADR-RES cells assessed tumor cell growth at 10^-5 M; method in brief: as §1
SNB-75 = experiment: Growth inhibition of human SNB75 cells assessed tumor cell growth at 10^-5 M
Method in brief: (§2)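 Single-dose screen at 10^-5 M across the 60 human tumor cell line panel, run to NCI standards. The value is the percent growth of each cell line in the presence of compound. Compounds active at this dose moved on to five-concentration testing (10^-4 to 10^-8 M).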

SF-268 = experiment: Growth inhibition of human SF268 cells assessed tumor cell growth at 10^-5 M; method in brief: as §1
TK-10 = experiment: Growth inhibition of human TK10 cells assessed tumor cell growth at 10^-5 M; method in brief: as §2
ACHN = experiment: Growth inhibition of human ACHN cells assessed tumor cell growth at 10^-5 M; method in brief: as §1
SN12C = experiment: Growth inhibition of human SN12C cells assessed tumor cell growth at 10^-5 M; method in brief: as §1
IGROV-1 = experiment: Growth inhibition of human IGROV1 cells assessed tumor cell growth at 10^-5 M; method in brief: as §1
U-251 = experiment: Growth inhibition of human U251 cells assessed tumor cell growth at 10^-5 M; method in brief: as §2
NCI-H23 = experiment: Growth inhibition of human NCI-H23 cells assessed tumor cell growth at 10^-5 M; method in brief: as §1
HT-29 = experiment: Growth inhibition of human HT-29 cells assessed tumor cell growth at 10^-5 M; method in brief: as §1
T47D = experiment: Growth inhibition of human T47D cells assessed tumor cell growth at 10^-5 M; method in brief: as §2
SF-539 = experiment: Growth inhibition of human SF539 cells assessed tumor cell growth at 10^-5 M; method in brief: as §1
SNB-19 = experiment: Growth inhibition of human SNB19 cells assessed tumor cell growth at 10^-5 M; method in brief: as §2
MDA-MB-468 = experiment: Growth inhibition of human MDA-MB-468 cells assessed tumor cell growth at 10^-5 M; method in brief: as §1
CAKI-1 = experiment: Growth inhibition of human Caki1 cells assessed tumor cell growth at 10^-5 M; method in brief: as §1
SW-620 = experiment: Growth inhibition of human SW620 cells assessed tumor cell growth at 10^-5 M; method in brief: as §2
HCT-116 = experiment: Growth inhibition of human HCT116 cells assessed tumor cell growth at 10^-5 M; method in brief: as §1
EKVX = experiment: Growth inhibition of human EKVX cells assessed tumor cell growth at 10^-5 M; method in brief: as §1
[1] = Growth inhibition of human […] cells assessed tumor cell growth at 10^-5 M; method in brief: as §1
CCRF-CEM = experiment: Growth inhibition of human CCRF-CEM cells assessed tumor cell growth at 10^-5 M; method in brief: as §1
OVCAR-4 = experiment: Growth inhibition of human OVCAR4 cells assessed tumor cell growth at 10^-5 M; method in brief: as §1
SF-295 = experiment: Growth inhibition of human SF295 cells assessed tumor cell growth at 10^-5 M; method in brief: as §1
HOP-62 = experiment: Growth inhibition of human HOP62 cells assessed tumor cell growth at 10^-5 M; method in brief: as §1
SK-OV-3 = experiment: Growth inhibition of human SKOV3 cells assessed tumor cell growth at 10^-5 M; method in brief: as §1
MDA-MB-435 = experiment: Growth inhibition of human MDA-MB-435 cells assessed tumor cell growth at 10^-5 M; method in brief: as §1
UACC-62 = experiment: Growth inhibition of human UACC62 cells assessed tumor cell growth at 10^-5 M; method in brief: as §2
MOLT-4 = experiment: Growth inhibition of human MOLT4 cells assessed tumor cell growth at 10^-5 M; method in brief: as §1
SK-MEL-2 = experiment: Growth inhibition of human SK-MEL-2 cells assessed tumor cell growth at 10^-5 M; method in brief: as §1
UO-31 = experiment: Growth inhibition of human UO31 cells assessed tumor cell growth at 10^-5 M; method in brief: as §2
K562 = experiment: Growth inhibition of human K562 cells assessed tumor cell growth at 10^-5 M; method in brief: as §1
MCF7 = experiment: Growth inhibition of human MCF7 cells assessed tumor cell growth at 10^-5 M; method in brief: as §1
PC-3 = experiment: Growth inhibition of human PC3 cells assessed tumor cell growth at 10^-5 M; method in brief: as §1
[2] = Growth inhibition of human Hs 578T cells assessed tumor cell growth at 10^-5 M; method in brief: as §1
Malme-3M = experiment: Growth inhibition of human MALME-3M cells assessed tumor cell growth at 10^-5 M; method in brief: as §1
HOP-92 = experiment: Growth inhibition of human HOP92 cells assessed tumor cell growth at 10^-5 M; method in brief: as §1
HCC 2998 = experiment: Growth inhibition of human HCC2998 cells assessed tumor cell growth at 10^-5 M; method in brief: as §1
SK-MEL-28 = experiment: Growth inhibition of human SK-MEL-28 cells assessed tumor cell growth at 10^-5 M; method in brief: as §1
BT-549 = experiment: Growth inhibition of human BT549 cells assessed tumor cell growth at 10^-5 M; method in brief: as §1
MDA-MB-231 = experiment: Growth inhibition of human MDA-MB-231 cells assessed tumor cell growth at 10^-5 M; method in brief: as §1
OVCAR-5 = experiment: Growth inhibition of human OVCAR5 cells assessed tumor cell growth at 10^-5 M; method in brief: as §1
RXF 393 = experiment: Growth inhibition of human RXF393 cells assessed tumor cell growth at 10^-5 M; method in brief: as §1
A498 = experiment: Growth inhibition of human A498 cells assessed tumor cell growth at 10^-5 M; method in brief: as §1
LOX IMVI = experiment: Growth inhibition of human LOXIMVI cells assessed tumor cell growth at 10^-5 M; method in brief: as §1
NCI-H460 = experiment: Growth inhibition of human NCI-H460 cells assessed tumor cell growth at 10^-5 M; method in brief: as §1
NCI-H226 = experiment: Growth inhibition of human NCI-H226 cells assessed tumor cell growth at 10^-5 M; method in brief: as §1
HL-60(TB) = experiment: Growth inhibition of human HL-60(TB) cells assessed tumor cell growth at 10^-5 M
Method in brief: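 HL-60(TB), part of the 60-line panel, tested at a single concentration of 10^-5 M. The read-out is percent tumor cell growth relative to untreated growth.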

HCT-15 = experiment: Growth inhibition of human HCT15 cells assessed tumor cell growth at 10^-5 M; method in brief: as §1
COLO 205 = experiment: Growth inhibition of human COLO205 cells assessed tumor cell growth at 10^-5 M; method in brief: as §1
UACC-257 = experiment: Growth inhibition of human UACC257 cells assessed tumor cell growth at 10^-5 M; method in brief: as §2
DU-145 = experiment: Growth inhibition of human DU145 cells assessed tumor cell growth at 10^-5 M; method in brief: as §1
SK-MEL-5 = experiment: Growth inhibition of human SK-MEL-5 cells assessed tumor cell growth at 10^-5 M; method in brief: as §1
NCI-H522 = experiment: Growth inhibition of human NCI-H522 cells assessed tumor cell growth at 10^-5 M; method in brief: as §1
KM12 = experiment: Growth inhibition of human KM12 cells assessed tumor cell growth at 10^-5 M; method in brief: as §1
786-0 = experiment: Growth inhibition of human 786-0 cells assessed tumor cell growth at 10^-5 M; method in brief: as §1
OVCAR-3 = experiment: Growth inhibition of human OVCAR3 cells assessed tumor cell growth at 10^-5 M; method in brief: as §1
M14 = experiment: Growth inhibition of human M14 cells assessed tumor cell growth at 10^-5 M; method in brief: as §1
NCI-H322M = experiment: Growth inhibition of human NCI-H322M cells assessed tumor cell growth at 10^-5 M; method in brief: as §1
SR = experiment: Growth inhibition of human SR cells assessed tumor cell growth at 10^-5 M; method in brief: as §2
A549 = experiment: Growth inhibition of human A549 cells assessed tumor cell growth at 10^-5 M; method in brief: as §1

`Cc1ccc(S(=O)(=O)n2cc(/C=C3\C(=O)N(c4c(Cl)cccc4Cl)c4ccccc43)c3ccccc32)cc1` showed an Activity (OVCAR-8) of 96.7%, an Activity (NCI/ADR-RES) of 88.2% and an Activity (SNB-75) of 74.3%. The Activity (SF-268) was 86.4%, the Activity (TK-10) was 102.3% and the Activity (ACHN) was 89.8%. It also gave an Activity (SN12C) of 87.4%, an Activity (IGROV-1) of 83.8% and an Activity (U-251) of 98.2%. For the same molecule, the Activity (NCI-H23) was 76.6%, the Activity (HT-29) was 89.3% and the Activity (T47D) was 88.7%. The Activity (SF-539) was 102.9%, the Activity (SNB-19) was 105.9% and the Activity (MDA-MB-468) was 84%. It also gave an Activity (CAKI-1) of 79.5%, an Activity (SW-620) of 89.9% and an Activity (HCT-116) of 87%. The Activity (EKVX) was 89.5%, the Activity [1] was 77.8% and the Activity (CCRF-CEM) was 95.6%. For the same molecule, the Activity (OVCAR-4) was 73.8%, the Activity (SF-295) was 100.8% and the Activity (HOP-62) was 83.2%. For the same molecule, the Activity (SK-OV-3) was 98.7%, the Activity (MDA-MB-435) was 99.2% and the Activity (UACC-62) was 78.2%. For the same molecule, the Activity (MOLT-4) was 89.6%, the Activity (SK-MEL-2) was 94.5% and the Activity (UO-31) was 63.9%. It also gave an Activity (K562) of 86.5%, an Activity (MCF7) of 84.6% and an Activity (PC-3) of 64.5%. The Activity [2] was 73.4%, the Activity (Malme-3M) was 75.8% and the Activity (HOP-92) was 33.5%. It also gave an Activity (HCC 2998) of 86.7%, an Activity (SK-MEL-28) of 95.8% and an Activity (BT-549) of 94.2%. The Activity (MDA-MB-231) was 89.3%, the Activity (OVCAR-5) was 84.2% and the Activity (RXF 393) was 121.2%. The Activity (A498) was 44%, the Activity (LOX IMVI) was 89.7% and the Activity (NCI-H460) was 102.8%. For the same molecule, the Activity (NCI-H226) was 95.2%, the Activity (HL-60(TB)) was 79.6% and the Activity (HCT-15) was 104.5%. For the same molecule, the Activity (COLO 205) was 100.1%, the Activity (UACC-257) was 106.8% and the Activity (DU-145) was 102.5%. The Activity (SK-MEL-5) was 101%, the Activity (NCI-H522) was 91.5% and the Activity (KM12) was 97.6%. It also gave an Activity (786-0) of 92.1%, an Activity (OVCAR-3) of 94.9% and an Activity (M14) of 76%. For the same molecule, the Activity (NCI-H322M) was 99.4%, the Activity (SR) was 87.4% and the Activity (A549) was 103.8%.
